Experimental data from ChEMBL document CHEMBL4043277, “Enantioselective inhibitory abilities of enantiomers of notoamides against RANKL-induced formation of multinuclear osteoclasts” (Bioorg Med Chem Lett, 2017).
Calls of active or inactive are those of the source. The rule behind the calls is not given here.

How the values were obtained:
[1] = Inhibition of RANKL-induced Acp5 mRNA expression in mouse RAW264 cells at 5 uM after 5 days by RT-PCR method relative to control; assay type: functional; conditions: RAW264.7, 120 h
How it was run: (§1)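 RAW264 cells grown in MEMα with 10% heat-inactivated FBS and penicillin/streptomycin at 37°C, 5% CO2. Cells were co-treated with RANKL (50 ng/mL) and compound for five days. Total RNA was analysed by real-time RT-PCR with SYBR Green: 95 °C 10 min, then cycles of 95 °C 10 s, annealing 5 s, 72 °C 14 s. Expression was calculated from duplicate experiments.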

[2] = Inhibition of RANKL-induced Ocstamp mRNA expression in mouse RAW264 cells at 5 uM after 5 days by RT-PCR method relative to control; assay type: functional; conditions: RAW264.7, 120 h; how it was run: as §1
[3] = Inhibition of RANKL-induced Dcstamp mRNA expression in mouse RAW264 cells at 5 uM after 5 days by RT-PCR method relative to control; assay type: functional; conditions: RAW264.7, 120 h; how it was run: as §1
[4] = Inhibition of RANKL-induced formation of multinuclear osteoclasts in mouse RAW264 cells after 4 days by p-NPP substrate based absorbance method; assay type: functional, cell-based; conditions: RAW264.7, 96 h
How it was run: (§2)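 RAW264 cells in MEMα/10% FBS were plated for one day, then treated with compound plus soluble RANKL (250 ng/mL) for four days. After a PBS wash, cells were lysed on ice for 10 min in TRAP buffer (tartrate/acetate, pH 5.7). Extract was incubated with 2.5 mM p-nitrophenyl phosphate at 37°C for 4 h and stopped with NaOH. A405 was read in quadruplicate.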

RAW264 [5] = assay: Inhibition of RANKL-induced formation of multinuclear osteoclasts in mouse RAW264 cells at 5 uM after 4 days by TRAP staining based assay; assay type: functional, cell-based
How it was run: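 RAW264 cells were treated with compound plus soluble RANKL (250 ng/mL) for four days, then fixed in 4% paraformaldehyde for 10 min at room temperature. They were stained 1 h at room temperature with naphthol AS-MX phosphate/fast red violet LB in tartrate/acetate, pH 5.2. TRAP-positive cells with three or more nuclei were scored as multinuclear osteoclasts.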

[6] = Inhibition of RANKL-induced Atp6v0d2 mRNA expression in mouse RAW264 cells at 5 uM after 5 days by RT-PCR method relative to control; assay type: functional; conditions: RAW264.7, 120 h; how it was run: as §1
[7] = Inhibition of RANKL-induced Nfatc1 mRNA expression in mouse RAW264 cells at 5 uM after 5 days by RT-PCR method relative to control; assay type: functional; conditions: RAW264.7, 120 h; how it was run: as §1
[8] = Inhibition of RANKL-induced Ctsk mRNA expression in mouse RAW264 cells at 5 uM after 5 days by RT-PCR method relative to control; assay type: functional; conditions: RAW264.7, 120 h; how it was run: as §1
RAW264 [9] = assay: Inhibition of RANKL-induced formation of multinuclear osteoclasts in mouse RAW264 cells at 10 ug/ml after 4 days by p-NPP substrate based absorbance method; assay type: functional, cell-based; how it was run: as §2

SMILES	osteoclast formation inhibition (active/not active) (RAW264 [9])	also measured
CC(C)=CCc1c(O)ccc2c3c([nH]c12)C(C)(C)[C@@H]1C[C@@]24CCCN2C(=O)[C@]1(C3)NC4=O	–	inhibition at 5 µM [1]: 20 to 50%; inhibition at 5 µM [2]: 20 to 50%; inhibition at 5 µM [3]: 20 to 50%; IC50 [4]: 1.7 µM; inhibition (RAW264 [5]): inactive; inhibition at 5 µM [6]: 20 to 50%; inhibition at 5 µM [7]: 20 to 50%; inhibition at 5 µM [8]: 20 to 50%
CC1(C)C=Cc2c(ccc3c2N(O)C(=O)[C@]32C[C@]34NC(=O)[C@@]5(CCCN5C3=O)C[C@@H]4C2(C)C)O1	Active	–
CC1(C)C=Cc2c(ccc3c2NC(=O)[C@@]32C[C@@]34NC(=O)[C@]5(CCCN5C3=O)C[C@H]4C2(C)C)O1	Active	–
CC1(C)C=Cc2c(ccc3c4c([nH]c23)C(C)(C)[C@H]2C[C@@]35CCCN3C(=O)[C@]2(C4)NC5=O)O1	Active	–
CC1(C)C=Cc2c(ccc3c4c([nH]c23)C(C)(C)[C@@H]2C[C@]35CCCN3C(=O)[C@@]2(C4)NC5=O)O1	Active	–
CC1(C)C=Cc2c(ccc3c2N(O)C(=O)[C@@]32C[C@@]34NC(=O)[C@]5(CCCN5C3=O)C[C@H]4C2(C)C)O1	Active	–
C=CC(C)(C)[C@@]12Nc3c(ccc4c3C=CC(C)(C)O4)[C@]1(O)C[C@H]1C(=O)N3CCC[C@H]3C(=O)N12	inactive	–
CC1(C)C=Cc2c(ccc3c2NC(=O)[C@]32C[C@]34NC(=O)[C@@]5(CCCN5C3=O)C[C@@H]4C2(C)C)O1	Active	–
CC(C)=CCc1c(O)ccc2c3c([nH]c12)C(C)(C)[C@H]1C[C@]24CCCN2C(=O)[C@@]1(C3)NC4=O	–	IC50 [4]: 4.4 µM
C=CC(C)(C)[C@]1(C[C@@H]2NC(=O)[C@@H]3CCCN3C2=O)C(=O)Nc2c1ccc1c2C=CC(C)(C)O1	inactive	–
CC(C)=CCc1c(O)ccc2c3c([nH]c12)C(C)(C)[C@H]1CC24CCCN2C(=O)C1(C3)NC4=O (mixture of isomers)	Active	–
